Results gathered from unrelated publications.
Compare with care: the assays were run in different laboratories.
Nuclear receptor subfamily 4 group A member 2: Nuclear receptor subfamily 4 group A member 2 (Homo sapiens, UniProt P43354)
P2RY14: P2Y purinoceptor 14 (P2RY14, Homo sapiens, UniProt Q15391)
CDPK1: Calcium-dependent protein kinase 1 (CDPK1, Plasmodium falciparum, UniProt P62344)

Structure (SMILES)	target	assay	test system	conditions	measurement	result
CCN1CCN(c2cc(N3CCN(CC)CC3)nc(NCCNc3ccnc4cc(Cl)ccc34)n2)CC1	Nuclear receptor subfamily 4 group A member 2	thermal stability, DSF		100 µM	ΔTm	-0.12 °C
O=C(N[C@@H](Cc1c[nH]c2ccccc12)C(=O)O)C1c2ccccc2Oc2ccccc21	P2RY14	cAMP, antagonist	HEK293	0.1 µM	inhibition	18.9%
C1=C/COCc2cc(ccc2OCCN2CCCC2)Nc2nccc(n2)-c2cccc(c2)COC/1	CDPK1	binding		0.1 µM	remaining binding	36%
CN1C(C(=O)Nc2ccccn2)=C(O)c2sc(Cl)cc2S1(=O)=O	Nuclear receptor subfamily 4 group A member 2	thermal stability, DSF		100 µM	ΔTm	0.18 °C
CCCCC(=O)Nc1ccc(-c2ccc3ncn(CCC)c(=O)c3c2)cn1	CDPK1	binding, competition with immobilised ligand		0.5 µM	remaining binding	100%
COC(=O)[C@H](Cc1c[nH]c2ccccc12)NC(=O)COc1ccc(C)cc1	P2RY14	cAMP, antagonist	HEK293	0.1 µM	inhibition	-20%
COc1ccc2oc(-c3ccc4nc(N)oc4c3)c/c(=N\c3ccccc3NC(=O)CCN)c2c1	TGF-beta receptor type-1 (TGFBR1, Homo sapiens, UniProt P36897)	binding		1 µM	remaining binding	111%
O=C(N[C@@H](Cc1c[nH]c2ccccc12)C(=O)O)c1ccco1	P2RY14	cAMP, antagonist	HEK293	0.1 µM	inhibition	73.6%
Cc1cc(O)c(-c2ccc([C@@H](C)CN(C)C)cc2)c2c1[nH]c(=O)c1sccc12	Mitogen-activated protein kinase kinase kinase 1 (MAP3K1, Homo sapiens, UniProt Q13233)	enzyme activity, inhibitor		0.1 µM	inhibition	4.39%
